Laboratory results taken from ChEMBL document CHEMBL1151940, “Chemical and biological investigation of cyclopropyl containing diaryl-pyrazole-3-carboxamides as novel and potent cannabinoid type 1 receptor antagonists” (J Med Chem, 2009).

Legend:
Cannabinoid receptor 1 = Cannabinoid receptor 1 (Rattus norvegicus, UniProt P20272); test: Displacement of [3H]SR141716A from CB1 receptor in rat cerebellum by scintillation spectrometry; assay type: tissue-based
Mus musculus [1] = test: Antiobesity activity in TBU8 high fat diet-induced obese C57/BL6 mouse assessed as serum HDL-cholesterol level at 30 mg/kg, po administered once daily for 14 days (Rvb=4.42+/-0.08 […]); assay type: functional, C57Bl/6
Mus musculus [2] = test: Antiobesity activity in TBU8 high fat diet-induced obese C57/BL6 mouse assessed as serum LDL-cholesterol level at 30 mg/kg, po administered once daily for 14 days (Rvb=0.84+/-0.03 […]); assay type: functional, C57Bl/6
Mus musculus [3] = test: Antiobesity activity in TBU8 high fat diet-induced obese C57/BL6 mouse assessed as serum glucose level at 30 mg/kg, po administered once daily for 14 days (reference value: 9.52+/-0.38 […]); assay type: functional, C57Bl/6
Mus musculus [4] = test: Antiobesity activity in TBU8 high fat diet-induced obese C57/BL6 mouse assessed as serum cholesterol level at 30 mg/kg, po administered once daily for 14 days (reference value: 5.35+/-0.12 […]); assay type: functional, C57Bl/6
Mus musculus [5] = test: Antiobesity activity in TBU8 high fat diet-induced obese C57/BL6 mouse assessed as serum triglyceride level at 30 mg/kg, po administered once daily for 14 days (reference value: 1.42+/-0.04 […]); assay type: functional, C57Bl/6
Mus musculus [6] = test: Antiobesity activity in TBU8 high fat diet-induced obese C57/BL6 mouse assessed as body weight at 30 mg/kg, po administered once daily for 14 days (Rvb=41.90 g); assay type: functional, C57Bl/6
Mus musculus [7] = test: Antiobesity activity in TBU8 high fat diet-induced obese C57/BL6 mouse assessed as decrease in body weight at 30 mg/kg, po administered once daily for 14 days relative to fat control; assay type: functional, C57Bl/6; design: scale not given: the % may be the effect or the level left
Mus musculus [8] = test: Inhibition of WIN-55212-2-induced hypothermia in po dosed CD1 mouse assessed as rectal temperature administered 15 mins prior to WIN-55212 challenge measured after 45 mins post-induction; assay type: functional
Procedure, shortened: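 Mice were pretreated, then 15 min later given WIN 55,212-2 (3 mg/kg ip) or vehicle; rectal temperature was read 45 min after that. n=8/group. Analysis was one-way ANOVA with Tukey post hoc test. ED50 values were derived for attenuation of hypothermia.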

Mus musculus [9] = test: Antiobesity activity in TBU8 high fat diet-induced obese C57/BL6 mouse assessed as decrease in body weight at 3 mg/kg, po administered once daily for 14 days relative to fat control; assay type: functional, C57Bl/6; design: scale not given: the % may be the effect or the level left
Mus musculus [10] = test: Antiobesity activity in po dosed TBU8 high fat diet-induced obese C57/BL6 mouse assessed as decrease in body weight administered once daily for 14 days; assay type: functional, organism-based; settings: C57Bl/6
Procedure, shortened: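 TBU8 high-fat diet fed mice brought to about 60% excess body weight over lean controls (usually 6-8 weeks), isolated and grouped (n=8) balanced by body weight; 3-day habituation with daily tap water, then oral dosing once daily for 14 days against vehicle-treated fat controls; body weight taken at day 14; differences versus fat and lean controls tested.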

Mus musculus [11] = test: Antiobesity activity in TBU8 high fat diet-induced obese C57/BL6 mouse assessed as decrease in obese-induced elevated serum cholesterol level at 30 mg/kg, po administered once daily for 14 days relative to fat control; assay type: functional, C57Bl/6; design: scale not given: the % may be the effect or the level left
Mus musculus [12] = test: Antiobesity activity in TBU8 high fat diet-induced obese C57/BL6 mouse assessed as decrease in body weight at 10 mg/kg, po administered once daily for 14 days relative to fat control; assay type: functional, C57Bl/6; design: scale not given: the % may be the effect or the level left
Mus musculus [13] = test: Appetite suppressant activity in fasted CD1 mouse assessed as decrease in palatable chow intake at 10 mg/kg, po administered 1 hr before food consumption measured after 1 hr relative to control; assay type: functional; design: scale not given: the % may be the effect or the level left
Procedure, shortened: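 CD1 mice (>25 g) were housed singly for ≥3 days, then fasted 16 h. Compound or vehicle (5% Tween 80) was given orally in the home cage. After 1 h, pre-weighed palatable chow was offered and reweighed 1 h later. Intake was expressed as % difference from control mean (n=8-10/group).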

Mus musculus [14] = test: Antiobesity activity in TBU8 high fat diet-induced obese C57/BL6 mouse assessed as serum triglyceride level at 3 mg/kg, po administered once daily for 14 days (reference value: 1.42+/-0.04 […]); assay type: functional, C57Bl/6
Mus musculus [15] = test: Antiobesity activity in TBU8 high fat diet-induced obese C57/BL6 mouse assessed as serum HDL-cholesterol level at 3 mg/kg, po administered once daily for 14 days (Rvb=4.42+/-0.08 […]); assay type: functional, C57Bl/6
Mus musculus [16] = test: Antiobesity activity in TBU8 high fat diet-induced obese C57/BL6 mouse assessed as serum glucose level at 3 mg/kg, po administered once daily for 14 days (reference value: 9.52+/-0.38 […]); assay type: functional, C57Bl/6
Mus musculus [17] = test: Antiobesity activity in TBU8 high fat diet-induced obese C57/BL6 mouse assessed as serum cholesterol level at 3 mg/kg, po administered once daily for 14 days (reference value: 5.35+/-0.12 […]); assay type: functional, C57Bl/6
Mus musculus [18] = test: Antiobesity activity in TBU8 high fat diet-induced obese C57/BL6 mouse assessed as body weight at 3 mg/kg, po administered once daily for 14 days (Rvb=41.90 g); assay type: functional, C57Bl/6
Mus musculus [19] = test: Antiobesity activity in TBU8 high fat diet-induced obese C57/BL6 mouse assessed as serum LDL-cholesterol level at 3 mg/kg, po administered once daily for 14 days (Rvb=0.84+/-0.03 […]); assay type: functional, C57Bl/6
Mus musculus [20] = test: Antiobesity activity in TBU8 high fat diet-induced obese C57/BL6 mouse assessed as serum cholesterol level at 10 mg/kg, po administered once daily for 14 days (reference value: 5.35+/-0.12 […]); assay type: functional, C57Bl/6
Mus musculus [21] = test: Antiobesity activity in TBU8 high fat diet-induced obese C57/BL6 mouse assessed as serum triglyceride level at 10 mg/kg, po administered once daily for 14 days (reference value: 1.42+/-0.04 […]); assay type: functional, C57Bl/6
Mus musculus [22] = test: Antiobesity activity in TBU8 high fat diet-induced obese C57/BL6 mouse assessed as serum HDL-cholesterol level at 10 mg/kg, po administered once daily for 14 days (Rvb=4.42+/-0.08 […]); assay type: functional, C57Bl/6
Mus musculus [23] = test: Antiobesity activity in TBU8 high fat diet-induced obese C57/BL6 mouse assessed as body weight at 10 mg/kg, po administered once daily for 14 days (Rvb=41.90 g); assay type: functional, C57Bl/6
Mus musculus [24] = test: Antiobesity activity in TBU8 high fat diet-induced obese C57/BL6 mouse assessed as serum LDL-cholesterol level at 10 mg/kg, po administered once daily for 14 days (Rvb=0.84+/-0.03 […]); assay type: functional, C57Bl/6
Mus musculus [25] = test: Antiobesity activity in TBU8 high fat diet-induced obese C57/BL6 mouse assessed as serum glucose level at 10 mg/kg, po administered once daily for 14 days (reference value: 9.52+/-0.38 […]); assay type: functional, C57Bl/6

Chain of Cannabinoid receptor 1 (P20272 whole entry): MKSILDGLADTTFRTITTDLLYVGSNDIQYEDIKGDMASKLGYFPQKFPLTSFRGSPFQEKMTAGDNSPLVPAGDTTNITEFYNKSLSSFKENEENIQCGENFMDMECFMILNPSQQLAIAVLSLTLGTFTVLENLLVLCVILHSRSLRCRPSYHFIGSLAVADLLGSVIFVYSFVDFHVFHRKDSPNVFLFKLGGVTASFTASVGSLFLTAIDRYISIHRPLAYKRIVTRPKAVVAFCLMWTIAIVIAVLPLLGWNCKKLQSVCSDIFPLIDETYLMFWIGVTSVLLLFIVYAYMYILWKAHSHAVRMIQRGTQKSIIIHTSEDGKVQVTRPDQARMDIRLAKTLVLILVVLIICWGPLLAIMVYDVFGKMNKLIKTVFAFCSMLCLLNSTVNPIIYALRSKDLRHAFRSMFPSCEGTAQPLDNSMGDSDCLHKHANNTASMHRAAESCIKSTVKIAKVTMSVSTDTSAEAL

Cc1c(C(=O)NN2CCCCC2)nn(-c2ccc(F)cc2)c1-c1ccc(C2CC2)cc1
Ki (Cannabinoid receptor 1): 190 nM

CCNC1(C(N)=O)CCN(c2ncnc3c2nc(-c2ccccc2Cl)n3-c2ccc(Cl)cc2)CC1 [OTENABANT]
Activity (Mus musculus [1]): 4.4 mM
Activity (Mus musculus [2]): 0.85 mM
Activity (Mus musculus [3]): 9.45 mM
Activity (Mus musculus [4]): 5.34 mM
Activity (Mus musculus [5]): 1.32 mM
Activity (Mus musculus [6]): 36.6 g

O=C(NN1CCCCC1)c1cc(-c2ccc(C3CC3)cc2)n(-c2ccc(Cl)cc2Cl)n1
Ki (Cannabinoid receptor 1): 16 nM

Cc1c(C(=O)NN2CCCCC2)nn(-c2ccccc2F)c1-c1ccc(C2CC2)cc1
Ki (Cannabinoid receptor 1): 11 nM

COc1c(C(=O)NN2CCCCC2)nn(-c2ccc(Cl)cc2Cl)c1-c1ccc(C2CC2)cc1
Ki (Cannabinoid receptor 1): 3 nM

CCc1c(C(=O)NN2CCCCC2)nn(-c2ccc(Cl)cc2Cl)c1-c1ccc(C2CC2)cc1
Activity (Mus musculus [7]): 22%
ED50 (Mus musculus [8]): 0.84 mg/kg
Activity (Mus musculus [9]): 8%
Ki (Cannabinoid receptor 1): 4 nM
Activity (Mus musculus [10]): Dose-dependent effect
Activity (Mus musculus [11]): 19%
Activity (Mus musculus [12]): 15%
Activity (Mus musculus [13]): 47%

Cc1c(C(=O)NN2CCCCC2)nn(-c2ccccc2Cl)c1-c1ccc(C2CC2)cc1
Ki (Cannabinoid receptor 1): 4 nM

C[C@H](NC(=O)C(C)(C)Oc1ccc(C(F)(F)F)cn1)[C@@H](Cc1ccc(Cl)cc1)c1cccc(C#N)c1 [TARANABANT]
Activity (Mus musculus [14]): 1.44 mM
Activity (Mus musculus [15]): 4.16 mM
Activity (Mus musculus [16]): 9.11 mM
Activity (Mus musculus [17]): 5.01 mM
Activity (Mus musculus [18]): 33.7 g
Activity (Mus musculus [19]): 0.82 mM

Cc1c(C(=O)NN2CCCCC2)nn(-c2ccc(Cl)cc2Cl)c1-c1ccc(C2CC2)cc1
Ki (Cannabinoid receptor 1): 3 nM

CCc1c(C(=O)NN2CCCC2)nn(-c2ccc(Cl)cc2Cl)c1-c1ccc(C2CC2)cc1
Activity (Mus musculus [7]): 21%
Activity (Mus musculus [20]): 4.56 mM
ED50 (Mus musculus [8]): 0.84 mg/kg
Activity (Mus musculus [9]): 8%
Ki (Cannabinoid receptor 1): 4 nM
Activity (Mus musculus [10]): Dose-dependent effect
Activity (Mus musculus [21]): 1.3 mM
Activity (Mus musculus [11]): 36%
Activity (Mus musculus [12]): 15%
Activity (Mus musculus [22]): 3.9 mM
Activity (Mus musculus [23]): 35.6 g
Activity (Mus musculus [24]): 0.68 mM
Activity (Mus musculus [25]): 8.79 mM
Activity (Mus musculus [13]): 49%

Cc1c(C(=O)NN2CCCCC2)nn(-c2ccc(F)cc2F)c1-c1ccc(C2CC2)cc1
Ki (Cannabinoid receptor 1): 34 nM

Cc1c(C(=O)NN2CCCCC2)nn(-c2ccc(Cl)cc2Cl)c1-c1ccc(C2CCC2)cc1.Cl
ED50 (Mus musculus [8]): 4 mg/kg
Ki (Cannabinoid receptor 1): 7 nM

Cc1c(C(=O)NN2CCCCC2)nn(-c2ccc(Cl)cc2)c1-c1ccc(C2CC2)cc1
Ki (Cannabinoid receptor 1): 79 nM

Cc1c(C(=O)NN2CCCCC2)nn(-c2ccc(Cl)cc2F)c1-c1ccc(C2CC2)cc1
Ki (Cannabinoid receptor 1): 14 nM

Cc1c(C(=O)NN2CCCCC2)nn(-c2ccc(Cl)cc2Cl)c1-c1ccc(Cl)cc1 [RIMONABANT]
Activity (Mus musculus [7]): 24%
Activity (Mus musculus [20]): 5.35 mM
ED50 (Mus musculus [8]): 0.41 mg/kg
Activity (Mus musculus [9]): 9%
Activity (Mus musculus [10]): Dose-dependent effect
Activity (Mus musculus [21]): 1.18 mM
Activity (Mus musculus [11]): 0%
Activity (Mus musculus [12]): 15%
Activity (Mus musculus [22]): 4.4 mM
Activity (Mus musculus [23]): 35.6 g
Activity (Mus musculus [24]): 0.82 mM
Activity (Mus musculus [25]): 8.84 mM
Activity (Mus musculus [13]): 50%

Cc1c(C(=O)NN2CCCC2)nn(-c2ccccc2)c1-c1ccc(C2CC2)cc1
Ki (Cannabinoid receptor 1): 121 nM

Cc1c(C(=O)NN2CCCCC2)nn(-c2ccc(Cl)cc2Cl)c1-c1ccc(C2CCCCC2)cc1
ED50 (Mus musculus [8]): > 3 mg/kg
Ki (Cannabinoid receptor 1): 13 nM

Cc1c(C(=O)NN2CCCCC2)nn(-c2ccc(Cl)cc2Cl)c1-c1ccc(C2CCCC2)cc1
ED50 (Mus musculus [8]): ≥ 3 mg/kg
Ki (Cannabinoid receptor 1): 15 nM

Cc1c(C(=O)NN2CCCCC2)nn(-c2ccc(Br)cc2Cl)c1-c1ccc(C2CC2)cc1
Activity (Mus musculus [7]): 26%
ED50 (Mus musculus [8]): 0.22 mg/kg
Activity (Mus musculus [9]): 9%
Ki (Cannabinoid receptor 1): 3 nM
Activity (Mus musculus [10]): Dose-dependent effect
Activity (Mus musculus [11]): 16%
Activity (Mus musculus [12]): 19%
Activity (Mus musculus [13]): 54%

Cc1c(C(=O)NN2CCCCC2)nn(-c2ccccc2)c1-c1ccc(C2CC2)cc1
Ki (Cannabinoid receptor 1): 66 nM

Cc1c(C(=O)NN2CCCCC2)nn(-c2ccc(F)cc2Cl)c1-c1ccc(C2CC2)cc1
Ki (Cannabinoid receptor 1): 8 nM
